Source: ChEMBL document CHEMBL3421607, “Design, synthesis and antibacterial activity of cinnamaldehyde derivatives as inhibitors of the bacterial cell division protein FtsZ” (Eur J Med Chem, 2015)
In brackets after ≈: the same amount, converted by molar mass.

Key:
Bacillus subtilis [1] = experiment: microbe, parasite or virus in culture; assay type: functional; details: ATCC 9372, 24 h
Escherichia coli [2] = experiment: microbe, parasite or virus in culture; assay type: functional; details: ATCC 25922, 24 h
Pseudomonas aeruginosa [3] = experiment: microbe, parasite or virus in culture; assay type: functional; details: ATCC 27853, 24 h
Staphylococcus aureus [4] = experiment: microbe, parasite or virus in culture; assay type: functional; details: ATCC 25923, 24 h
Staphylococcus aureus [5] = experiment: microbe, parasite or virus in culture; assay type: functional; details: ATCC 29213, 24 h
Staphylococcus aureus [6] = experiment: Antibacterial activity against penicillin-resistant Staphylococcus aureus clinical isolates after 24 hrs by broth microdilution method; assay type: functional
[7] = test system: Staphylococcus epidermidis; experiment: Antibacterial activity against penicillin-resistant Staphylococcus epidermidis clinical isolates after 24 hrs by broth microdilution method; assay type: functional
Streptococcus pyogenes [8] = experiment: Antibacterial activity against penicillin-susceptible Streptococcus pyogenes clinical isolates after 24 hrs by broth microdilution method; assay type: functional
Streptococcus pyogenes [9] = experiment: Antibacterial activity against penicillin-resistant Streptococcus pyogenes clinical isolates after 24 hrs by broth microdilution method; assay type: functional
Bacillus subtilis [10] = experiment: microbe, parasite or virus in culture; assay type: functional; details: ATCC 9372, 5 h
Escherichia coli [11] = experiment: microbe, parasite or virus in culture; assay type: functional; details: ATCC 25922, 5 h
Pseudomonas aeruginosa [12] = experiment: microbe, parasite or virus in culture; assay type: functional; details: ATCC 27853, 5 h
Staphylococcus aureus [13] = experiment: microbe, parasite or virus in culture; assay type: functional; details: ATCC 25923, 5 h
[14] = biological target: T1, Cell division protein FtsZ (Escherichia coli K-12) (UniProt P0A9A6); experiment: Inhibition of Escherichia coli ATCC 25922 recombinant N-His6-tagged FtsZ polymerization expressed in Escherichia coli BL21(DE3) by light scattering assay
T1 sequence (whole entry): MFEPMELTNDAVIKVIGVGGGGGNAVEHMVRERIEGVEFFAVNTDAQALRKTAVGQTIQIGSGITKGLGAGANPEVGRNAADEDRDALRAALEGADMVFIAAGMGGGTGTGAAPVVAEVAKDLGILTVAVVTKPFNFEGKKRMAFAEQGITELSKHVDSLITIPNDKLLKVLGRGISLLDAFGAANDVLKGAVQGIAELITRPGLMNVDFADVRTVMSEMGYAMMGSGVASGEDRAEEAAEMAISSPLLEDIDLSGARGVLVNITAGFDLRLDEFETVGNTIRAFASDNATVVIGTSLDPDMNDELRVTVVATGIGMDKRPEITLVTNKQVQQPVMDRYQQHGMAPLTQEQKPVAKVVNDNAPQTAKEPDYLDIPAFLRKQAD
Outline: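 E. coli FtsZ (N-His6, expressed in BL21(DE3), Ni-affinity purified) at 12 µM in 50 mM MES, 5 mM MgCl2, 50 mM KCl, pH 6.5 with compound at various concentrations, 2% DMSO, 30°C. Right-angle light scattering at 400 nm (excitation and emission). 120 s baseline, then polymerization started with 2 mM GTP and followed for 2000 s.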

[15] = biological target: T1, Cell division protein FtsZ (Escherichia coli K-12); experiment: (§1) Inhibition of Escherichia coli ATCC 25922 recombinant N-His6-tagged FtsZ polymerization expressed in Escherichia coli BL21(DE3) incubated for 15 mins prior to GTP addition measured after 390 mins by malachite green staining-based GTPase assay; details: in the assay text read “30 mins” for “390 mins”
Outline: (§2)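 Purified N-His6 E. coli FtsZ (10 µM) in 50 mM MES, 5 mM MgCl2, 50 mM KCl, pH 6.5 with compound at varying concentrations (2% DMSO), preincubated 15 min at room temperature. 50 μM GTP then added for 30 min at 37°C. Released phosphate measured by Malachite Green reagent (20% v/v) at A620, background-subtracted and read against a phosphate standard curve.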

[16] = test system: Staphylococcus epidermidis; experiment: Ratio of cinnamic acid MIC to compound MIC for Staphylococcus epidermidis; assay type: functional
[17] = test system: Staphylococcus epidermidis; experiment: Ratio of curcumin MIC to compound MIC for Staphylococcus epidermidis; assay type: functional
[18] = test system: Staphylococcus epidermidis; experiment: Ratio of ciprofloxacin MIC to compound MIC for Staphylococcus epidermidis; assay type: functional
[19] = biological target: T2, Cell division protein FtsZ (Escherichia coli K-12, UniProt P0A9A6); experiment: as §1; details: in the assay text read “30 mins” for “390 mins”
T2 sequence (P0A9A6 whole entry): T1 sequence (whole entry)
Outline: as §2

Escherichia coli [20] = experiment: Antibacterial activity against Escherichia coli; assay type: functional
Outline: (§3)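 NCCLS tube-dilution MIC using B. subtilis ATCC9372 and E. coli ATCC25922. Strains were grown on Mueller Hinton agar at 37°C for 24 h. […] Tubes were incubated at 37°C for 24 h, and the MIC was read as the last tube without turbidity.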

Bacillus subtilis [21] = experiment: Antibacterial activity against Bacillus subtilis; assay type: functional
Outline: as §3

Staphylococcus aureus [22] = experiment: Ratio of cinnamic acid MIC to compound MIC for penicillin-susceptible Staphylococcus aureus ATCC 25923; assay type: functional
Staphylococcus aureus [23] = experiment: Ratio of curcumin MIC to compound MIC for penicillin-susceptible Staphylococcus aureus ATCC 25923; assay type: functional
Staphylococcus aureus [24] = experiment: Ratio of ciprofloxacin MIC to compound MIC for penicillin-susceptible Staphylococcus aureus ATCC 25923; assay type: functional

Row | Structure (SMILES) | MIC (Bacillus subtilis [1]) [µg/mL] | MIC (Escherichia coli [2]) [µg/mL] | MIC (Pseudomonas aeruginosa [3]) [µg/mL] | MIC (Staphylococcus aureus [4]) [µg/mL] | MIC (Staphylococcus aureus [5]) [µg/mL] | MIC (Staphylococcus aureus [6]) [µg/mL] | MIC [7] [µg/mL] | MIC (Streptococcus pyogenes [8]) [µg/mL] | MIC (Streptococcus pyogenes [9]) [µg/mL] | MIC (Bacillus subtilis [10]) [µg/mL] | MIC (Escherichia coli [11]) [µg/mL] | MIC (Pseudomonas aeruginosa [12]) [µg/mL] | MIC (Staphylococcus aureus [13]) [µg/mL] | other results
1 | Cc1nc2ccccc2n1C(=O)/C=C/c1ccc(F)cc1 | 128 (≈ 457 µM) | 128 (≈ 457 µM) | 128 (≈ 457 µM) | 16 (≈ 57.1 µM) | > 128 | 64 (≈ 228 µM) | 16 (≈ 57.1 µM) | 128 (≈ 457 µM) | 64 (≈ 228 µM) | > 128 | > 128 | > 128 | 0.5 (≈ 1.78 µM) | inhibition [14]: Dose-dependent effect; inhibition [15]: Dose-dependent effect
2 | Cc1nc2ccccc2n1C(=O)/C=C/c1ccccc1Cl | 128 (≈ 431 µM) | 128 (≈ 431 µM) | 128 (≈ 431 µM) | 32 (≈ 108 µM) | 128 (≈ 431 µM) | 64 (≈ 216 µM) | 4 (≈ 13.5 µM) | > 128 | – | > 128 | 128 (≈ 431 µM) | 128 (≈ 431 µM) | 16 (≈ 53.9 µM) | Ratio [16]: >32; Ratio [17]: >32; Ratio [18]: >32
3 | Cc1nc2ccccc2n1C(=O)/C=C/c1ccc(Cl)cc1Cl | 128 (≈ 386 µM) | 128 (≈ 386 µM) | 128 (≈ 386 µM) | 4 (≈ 12.1 µM) | > 128 | 16 (≈ 48.3 µM) | 4 (≈ 12.1 µM) | > 128 | 64 (≈ 193 µM) | > 128 | > 128 | > 128 | 1 (≈ 3.02 µM) | Ratio [16]: >32; Ratio [17]: >32; Ratio [18]: >32; inhibition [14]: Dose-dependent effect; inhibition [15]: Dose-dependent effect; IC50 [19]: 90.6 µM
4 | O=C(/C=C/c1ccc(Cl)cc1Cl)N1CCOCC1 | > 128 | 128 (≈ 447 µM) | 128 (≈ 447 µM) | > 128 | > 128 | > 128 | 64 (≈ 224 µM) | > 128 | 128 (≈ 447 µM) | > 128 | > 128 | > 128 | > 128 | –
5 | Cc1nccn1-c1cc(NC(=O)/C=C/c2ccc([N+](=O)[O-])cc2)cc(C(F)(F)F)c1 | 128 (≈ 307 µM) | > 128 | > 128 | 128 (≈ 307 µM) | > 128 | > 128 | > 128 | 32 (≈ 76.9 µM) | 128 (≈ 307 µM) | 128 (≈ 307 µM) | > 128 | 128 (≈ 307 µM) | 32 (≈ 76.9 µM) | –
6 | COc1ccc(/C=C/C(=O)Nc2cccnc2)cc1 | 128 (≈ 503 µM) | 128 (≈ 503 µM) | 128 (≈ 503 µM) | 32 (≈ 126 µM) | > 128 | 64 (≈ 252 µM) | 128 (≈ 503 µM) | > 128 | 128 (≈ 503 µM) | > 128 | 128 (≈ 503 µM) | 128 (≈ 503 µM) | 4 (≈ 15.7 µM) | –
7 | COc1cc(/C=C/C(=O)n2c(C)nc3ccccc32)cc(OC)c1OC | > 128 | 128 (≈ 363 µM) | > 128 | > 128 | > 128 | > 128 | 128 (≈ 363 µM) | 128 (≈ 363 µM) | 128 (≈ 363 µM) | > 128 | > 128 | > 128 | 64 (≈ 182 µM) | –
8 | CCN(CC)C(=O)/C=C/c1ccc(Cl)cc1Cl | > 128 | > 128 | 128 (≈ 470 µM) | > 128 | 128 (≈ 470 µM) | > 128 | 32 (≈ 118 µM) | 128 (≈ 470 µM) | 128 (≈ 470 µM) | > 128 | > 128 | > 128 | 128 (≈ 470 µM) | –
9 | CCCCCCNC(=O)/C=C/c1ccc(Cl)cc1Cl | > 128 | > 128 | > 128 | > 128 | > 128 | > 128 | > 128 | 128 (≈ 426 µM) | > 128 | 128 (≈ 426 µM) | > 128 | > 128 | > 128 | –
10 | Cc1nc2ccccc2n1C(=O)/C=C/c1ccc(Cl)cc1 | 128 (≈ 431 µM) | 128 (≈ 431 µM) | 128 (≈ 431 µM) | 8 (≈ 27 µM) | > 128 | 64 (≈ 216 µM) | 16 (≈ 53.9 µM) | 32 (≈ 108 µM) | 8 (≈ 27 µM) | > 128 | > 128 | > 128 | 0.5 (≈ 1.68 µM) | inhibition [14]: Dose-dependent effect; inhibition [15]: Dose-dependent effect
11 | O=C/C=C/c1ccccc1 | – | – | – | – | – | – | – | – | – | – | – | – | – | MIC (Escherichia coli [20]): 1000 µg/mL (≈ 7570 µM); MIC (Bacillus subtilis [21]): 500 µg/mL (≈ 3780 µM)
12 | CCCNC(=O)/C=C/c1ccc(Cl)cc1Cl [3-(2,4-DICHLOROPHENYL)-N-PROPYLACRYLAMIDE] | > 128 | 128 (≈ 496 µM) | 128 (≈ 496 µM) | > 128 | > 128 | > 128 | > 128 | 128 (≈ 496 µM) | > 128 | 32 (≈ 124 µM) | > 128 | > 128 | 64 (≈ 248 µM) | –
13 | Cc1nc2ccccc2n1C(=O)/C=C/c1ccccc1 | 128 (≈ 488 µM) | 128 (≈ 488 µM) | 128 (≈ 488 µM) | 4 (≈ 15.2 µM) | > 128 | 64 (≈ 244 µM) | 32 (≈ 122 µM) | 128 (≈ 488 µM) | 128 (≈ 488 µM) | > 128 | > 128 | > 128 | 0.25 (≈ 0.953 µM) | Ratio (Staphylococcus aureus [22]): >512; Ratio (Staphylococcus aureus [23]): >512; Ratio (Staphylococcus aureus [24]): >512
